Drawing on ChEMBL document CHEMBL2203159, “Synthesis and structure-activity relationships of fibrate-based analogues inside PPARs” (Bioorg Med Chem Lett, 2012), this text covers EC50, %max and Activity for 23 compounds.

Assay [1] addresses T1, Peroxisome proliferator-activated receptor alpha (Homo sapiens, UniProt Q07869).
T1 sequence (Q07869 whole entry): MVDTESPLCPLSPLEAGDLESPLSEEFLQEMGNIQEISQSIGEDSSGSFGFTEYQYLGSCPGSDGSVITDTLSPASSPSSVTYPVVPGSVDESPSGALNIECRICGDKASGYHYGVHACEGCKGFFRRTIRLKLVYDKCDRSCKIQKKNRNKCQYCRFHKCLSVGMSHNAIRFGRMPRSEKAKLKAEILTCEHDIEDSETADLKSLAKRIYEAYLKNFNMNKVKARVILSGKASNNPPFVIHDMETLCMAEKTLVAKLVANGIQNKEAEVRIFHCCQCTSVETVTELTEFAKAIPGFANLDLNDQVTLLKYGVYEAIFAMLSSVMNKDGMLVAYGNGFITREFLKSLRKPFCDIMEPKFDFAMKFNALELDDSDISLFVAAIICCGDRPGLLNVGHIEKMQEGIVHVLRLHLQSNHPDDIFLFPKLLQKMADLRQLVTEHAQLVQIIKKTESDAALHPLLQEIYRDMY
The assay is described as follows: Transactivation of human GAL4-fused PPARalpha ligand binding domain transfected in HEK293 cells after 18 hrs by dual luciferase reporter gene assay. Format: cell-based. An outline of the steps: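 HEK293 cells carried a GAL4–PPAR chimera and a GAL4-responsive luciferase reporter in a transactivation assay. Compounds were tested at 1 to 150 µM in at least two separate experiments, and results are given ± SEM.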
(Reporter assays use an easily measured gene product as a stand-in for the process of interest.)

The target in assay [2] is T2, Peroxisome proliferator-activated receptor gamma (Homo sapiens, UniProt P37231).
T2 sequence (P37231 whole entry): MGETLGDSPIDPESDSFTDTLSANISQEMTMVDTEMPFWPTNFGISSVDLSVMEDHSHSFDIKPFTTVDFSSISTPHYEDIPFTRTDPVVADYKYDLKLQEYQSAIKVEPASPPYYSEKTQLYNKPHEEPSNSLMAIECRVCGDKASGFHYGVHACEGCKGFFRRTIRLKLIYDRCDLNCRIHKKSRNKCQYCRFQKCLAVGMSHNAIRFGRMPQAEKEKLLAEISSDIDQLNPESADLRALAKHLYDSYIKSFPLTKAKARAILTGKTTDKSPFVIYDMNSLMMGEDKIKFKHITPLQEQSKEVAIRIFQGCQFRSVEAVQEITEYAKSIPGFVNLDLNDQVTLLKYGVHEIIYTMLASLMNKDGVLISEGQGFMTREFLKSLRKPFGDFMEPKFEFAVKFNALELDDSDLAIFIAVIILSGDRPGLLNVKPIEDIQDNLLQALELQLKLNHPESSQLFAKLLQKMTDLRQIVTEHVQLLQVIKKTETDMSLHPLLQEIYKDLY
The assay can be described thus: Transactivation of human GAL4-fused PPARgamma ligand binding domain transfected in HEK293 cells after 18 hrs by dual luciferase reporter gene assay. Format: cell-based.

Assay [3] deals with T3, Peroxisome proliferator-activated receptor alpha (Homo sapiens) (UniProt Q07869).
T3 sequence (whole entry): T1 sequence (Q07869 whole entry)
The assay can be described thus: Transactivation of human GAL4-fused PPARalpha ligand binding domain transfected in HEK293 cells at 150 uM after 18 hrs by dual luciferase reporter gene assay relative to clofibric acid. Format: cell-based. Put shortly: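 This is a GAL4–PPAR transactivation assay in HEK293 cells with a GAL4-responsive luciferase reporter, run in at least two separate experiments. Efficacy is the percentage of the maximum fold induction obtained with the reference agonist clofibric acid. Results are given ± SEM.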

Assay [4] addresses T3, Peroxisome proliferator-activated receptor alpha (Homo sapiens). The assay can be described thus: Transactivation of PPARalpha in human HepG2 cells assessed as increase in CPT1A mRNA expression after 48 hrs by RT-qPCR analysis. (In general: In qPCR the cycle at which signal appears reflects the starting amount.)

On to `CC(C)(Oc1ccc(CCOc2ccc(C(=O)c3ccccc3)cc2)cc1)C(=O)O`, for which the EC50 – broadly, the concentration giving half of the maximal effect – in assay [1] (hek293) was “Not Active”; in assay [2] (read-out: EC50), 54.6 µM.
For the compound `CC(C)(Oc1ccc(COc2nc3ccccc3s2)cc1)C(=O)O`, the EC50 in assay [1] (read-out: EC50) was 44.6 µM; in assay [2] (read-out: EC50), 32 µM. Besides, the %max in assay [3] was 125%.
Consider `CC(C)(Oc1ccc(COc2ccc(/N=N/c3ccccc3)cc2)cc1)C(=O)O`, for which the EC50 in assay [1] (read-out: EC50) worked out at 5.6 µM. This compound also returned a %max in assay [3] of 350%.
On to `CC(C)(Oc1ccc(COc2ccc(Oc3ccccc3)cc2)cc1)C(=O)O`, for which the EC50 entry is “Not Active” in assay [1] (hek293) and 0.8 µM in assay [2] (read-out: EC50).
Take `CC(C)(Oc1ccc(CCO)cc1)C(=O)O`: the values for the EC50 in assay [1] (read-out: EC50) and in assay [2] (hek293) were 75.1 µM and “Not Active”, respectively. The compound further registered a %max in assay [3] of 94%.
Consider `CC(C)(Oc1ccc(Cl)cc1)C(=O)O` [CLOFIBRIC ACID], for which the EC50 result in assay [2] (hek293) is on record as “Not Active”.
On to `CC(C)(Oc1ccc(COc2ccc(/C=C/c3ccccc3)cc2)cc1)C(=O)O`, for which the EC50 in assay [1] (read-out: EC50) was found to be 40.5 µM; in assay [2] (read-out: EC50) it was 6 µM. In addition, in assay [3], the %max is 156%.
For the compound `CC(C)(Oc1ccc(CCCOc2ccc(C(=O)/C=C/c3ccccc3)cc2)cc1)C(=O)O`, the EC50 entry in assay [1] (hek293) was “Not Active”; in assay [2] (read-out: EC50), 0.8 µM.
Consider `CC(C)(Oc1ccc(COc2ccc(C(=O)/C=C/c3ccccc3)cc2)cc1)C(=O)O`, for which the EC50 entry in assay [1] (hek293) and in assay [2] (hek293) was “Not Active” each time.
`CC(C)(Oc1ccc(CCOc2nc3ccccc3s2)cc1)C(=O)O`: the EC50 in assay [1] (read-out: EC50) amounted to 18.3 µM; in assay [2] (read-out: EC50) it was 39.3 µM. Moreover, the %max in assay [3] turned out to be 169%.
For `CC(C)(Oc1ccc(CO)cc1)C(=O)O`, in that order: 34.5 µM, 30 µM and 119%.
Consider `CC(C)(Oc1ccc(CCCOc2nc3ccccc3s2)cc1)C(=O)O`, for which the EC50 in assay [1] (read-out: EC50) stood at 45.8 µM; in assay [2] (read-out: EC50) it was 7.9 µM. In assay [3], this compound registered a %max of 100%.
Regarding `CC(C)(Oc1ccc(CCOc2ccc(Oc3ccccc3)cc2)cc1)C(=O)O`, the EC50 result was “Not Active” in assay [1] (hek293) and 6.9 µM in assay [2] (read-out: EC50).
With `CC(C)(Oc1ccc(CCOc2ccc(C(=O)/C=C/c3ccccc3)cc2)cc1)C(=O)O`, the EC50 in assay [1] (read-out: EC50) was 64 µM; in assay [2] (read-out: EC50), 5.9 µM. For the same compound, in assay [3], the %max was 118%.
Regarding `CC(C)(Oc1ccc(CCCOc2ccc(Oc3ccccc3)cc2)cc1)C(=O)O`, the EC50 entry in assay [1] (hek293) was “Not Active”; in assay [2] (read-out: EC50), 75.2 µM.
On the same counts, the results for `CC(C)(Oc1ccc(COc2ccc(C(=O)c3ccccc3)cc2)cc1)C(=O)O` are “Not Active” and 5.4 µM.
On the same counts, the results for `CC(C)(Oc1ccc(CCCOc2ccc(C(=O)c3ccccc3)cc2)cc1)C(=O)O` are “Not Active” and 5.8 µM.
On to `CC(C)(Oc1ccc(CCOc2ccc(/N=N/c3ccccc3)cc2)cc1)C(=O)O`, for which the Activity result in assay [4] is “Dose-dependent effect”. In addition, the EC50 in assay [1] (read-out: EC50) is 0.6 µM; in assay [2] (read-out: EC50), 1.4 µM. In assay [3], this compound registered a %max of 158%.
Take `CC(C)(Oc1ccc(CCCOc2ccc(/C=C/c3ccccc3)cc2)cc1)C(=O)O`: the EC50 in assay [1] (read-out: EC50) was 9.9 µM; in assay [2] (read-out: EC50), 0.8 µM. The compound further showed a %max in assay [3] of 125%.
Regarding `CC(C)(Oc1ccc(CCCO)cc1)C(=O)O`, the EC50 in assay [1] (read-out: EC50) is 30.6 µM; in assay [2] (hek293) it was “Not Active”. Also, the %max in assay [3] was 181%.
As for `CC(C)(Oc1ccc(CCOc2ccc(/C=C/c3ccccc3)cc2)cc1)C(=O)O`, the EC50 in assay [1] (read-out: EC50) was 11.6 µM; in assay [2] (read-out: EC50) it was 12.6 µM. In assay [3], the %max was determined as 81%.
As for `CC(C)(Oc1ccc(CCCOc2ccc(/N=N/c3ccccc3)cc2)cc1)C(=O)O`, the EC50 in assay [1] (read-out: EC50) came out at 42.8 µM; in assay [2] (read-out: EC50), 10 µM. This compound also had a %max in assay [3] of 81%.
For `CCc1ccc(CCOc2ccc(CC3SC(=O)NC3=O)cc2)nc1` (configuration not stated) [PIOGLITAZONE], the EC50 result in assay [1] (hek293) is “Not Active”.
